# Most compounds without a hit are left out; they make up all but 2.3% or so of the library.
# TRPC6 inh: mouse TRPC6 channel inhibitors, primary screen, cell-based, HEK293, membrane potential dye. hit rate 1.1% among 310,000. AID 2553, 2010. ACh-evoked depolarization; active compounds read low. B-score at 10 µM;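 active = B-score under library mean minus 3 SD, initial fluorescence not abnormally high, positive integrated signal ratio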;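 also: B-score derived from integrated fluorescence ratio over the kinetic read; more negative B-score means stronger inhibition of depolarization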
# TRPC6 activator: mouse TRPC6 channel activators, primary screen, cell-based, HEK293, membrane potential dye; B-score at 10 µM; hit rate 0.13% among 310,000; Short transient receptor potential channel 6 (Mus musculus), Q61143; HEK293-TRPC6 membrane potential dye fluorescence; active compounds read high;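 active = B-score of the integrated fluorescence ratio above library mean plus 3 SD, and starting fluorescence ratio within library mean plus 5 SD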;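 also: higher score means more depolarization so channel activation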
# TRPC4 agonist: activators of mouse TRPC4 channel, primary screen, Fluo4 calcium, HEK293 TRPC4beta/mu-opioid cells. Short transient receptor potential channel 4 (Mus musculus), Q9QUQ5. Fluo4 calcium fluorescence; active compounds read high. B-score at 10 µM. hit rate 0.49% among 310,000. AID 2237, 2010;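 active = B-score above 5 SD of library B-scores, and initial fluorescence ratio not above library mean plus 5 SD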;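 also: positive B-score marks a calcium rise read as TRPC4 activation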
#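 Material: HEK293 stable line with TRPC4beta plus mu-opioid receptor; technique: Fluo4 calcium-sensitive dye fluorescence, kinetic, 1 Hz baseline; timing: Fluo4 dye loading 45 min at room temperature, 110 s recording; controls: assay buffer as low control, maximal DAMGO as high control; read-out: integrated baseline-normalised fluorescence ratio, converted to per-well B score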
# TRPC4 block: inhibitors of mouse TRPC4 channel, primary screen, Fluo4 calcium, HEK293 TRPC4beta/mu-opioid cells; DAMGO-evoked Fluo4 calcium flux; active compounds read low; AID 2247, 2010; B-score at 10 µM; Short transient receptor potential channel 4 (Mus musculus), Q9QUQ5; hit rate 0.39% among 300,000;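 active = B-score over 3 SD under the library average, no early fluorescence shift, positive overall ratio signal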
#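 test system = HEK293 cells with stable TRPC4beta plus mu-opioid receptor expression | detection = Fluo4 Ca2+ flux fluorescence | read-out = integrated fluorescence ratio relative to baseline, converted to per-well B score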
# TRPC4 PAM: positive allosteric modulators of TRPC4, primary screen, cell-based, mouse TRPC4beta, HEK293 mu-opioid, Fluo-4 calcium | B-score at 10 µM | DAMGO EC20, Fluo-4 Ca2+ flux; active compounds read high | Short transient receptor potential channel 4 (Mus musculus), Q9QUQ5 | AID 2227, 2009 | hit rate 0.42% among 310,000;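 active = B-score of calcium response area above 5 SD of library B-scores, with initial fluorescence ratio within 5 SD of library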;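 also: B-score of integrated fluorescence ratio over time as area under calcium response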
# Numbers without * were called inactive; i = inactive; · = no result shown.
SMILES,TRPC6 inh,TRPC6 activator,TRPC4 agonist,TRPC4 block,TRPC4 PAM
CCOC(=O)Cc1csc(NC(=O)/C=C/c2ccc(OC)cc2)n1,i,i,i,i,i
O=C(OCC(=O)N1CCc2ccccc2C1)c1cccc([N+](=O)[O-])c1,i,i,i,-6*,i
O=C(C[n+]1ccccc1)N/N=C/c1c(F)cccc1Cl,i,i,i,i,i
CCOc1cc2[nH]c(=S)n(CCC(=O)NCc3ccco3)c(=O)c2cc1OCC,i,i,i,i,i
Cc1c(C)n(C)c2ccc(C(=O)N3CCN(c4ccccn4)CC3)cc12,i,i,i,i,i
COc1ccc(S(=O)(=O)Nc2ccccc2C(=O)NCc2cccnc2)cc1,i,i,i,i,i
CN1CCN(c2ccc(S(=O)(=O)N3CCCCC3)cc2NC(=O)c2ccc(C#N)cc2)CC1,i,i,i,i,11*
CCCCN(C)CCNC(=O)c1c[nH]c2ccc(S(=O)(=O)N(CC)CC)cc2c1=O,i,i,i,i,20*
Cc1nnc(Sc2cc(NCCCO)c([N+](=O)[O-])c3nonc23)s1,i,i,i,-6*,i
COC(=O)c1ccccc1NC(=O)CN1CCC(NC(=O)c2ccc(C)cc2)CC1,i,i,i,i,i
Nc1c(-c2ccccc2)cnn1-c1ccccc1,i,i,i,i,i
Cc1cccc(Cn2c(=O)c3c(nc4n3CCCN4Cc3ccccc3)n(C)c2=O)c1,i,i,i,i,20*
N#CC1=C(N)SC(C(=O)c2ccccc2)C1c1cccs1 (stereo unspecified),i,i,i,i,i
COc1ccc(C(CNC(=S)NCc2ccccc2)N2CCCC2)cc1 (stereo unspecified),i,i,i,-6*,i
Cc1noc(/C=C/c2cccs2)c1S(=O)(=O)N1CCC(C(=O)NCCCN2CCCC(C)C2)CC1 (stereo unspecified),i,i,i,i,10*
COc1ccccc1C(=O)NNC(=S)NC(=O)c1sc2ccccc2c1Cl,i,i,48*,-8*,i
CCN1CCN(CCc2nc3cc([N+](=O)[O-])ccc3n2C)CC1,i,i,i,i,i
COc1ccc(CCNC(=O)CCCOc2cc(=O)n(C)c3ccccc23)cc1OC,i,i,i,i,i
COc1ccc(C(=O)NCC(c2ccco2)N2CCc3ccccc32)c(OC)c1 (stereo unspecified),i,i,i,i,10*
Cc1ccc2c(C)c(C(=O)N(Cc3cccs3)C3CCS(=O)(=O)C3)oc2c1 (stereo unspecified),i,i,61*,i,i
CCCN(CCC)CCCNC(=O)CS(=O)Cc1nc(-c2ccc(OC)c(OC)c2)oc1C (stereo unspecified),i,i,64*,i,i
CCOC(=O)C(=NC1CCS(=O)(=O)C1)NNc1cc(Cl)ccc1Cl (stereo unspecified),i,i,i,i,i
Cc1ccc2c(c1C)OC(=O)CC2(C)C,i,i,i,i,i
Cc1ccc(NC2CCCN(C(=O)c3cnc4ccccn4c3=O)C2)cc1C (stereo unspecified),i,i,i,i,i
CCOc1ccccc1CN1C(=O)NC2(CCCCCC2)C1=O,i,i,i,i,i
O=C1NCC(COc2ccc(Cl)cc2)O1 (stereo unspecified),i,i,i,i,i
O=C(N/N=C\c1ccc(Br)o1)C1COc2ccccc2O1 (stereo unspecified),i,i,i,i,i
